Results: ChEMBL document CHEMBL3351896, “Small Molecule that Reverses Dexamethasone Resistance in T-cell Acute Lymphoblastic Leukemia (T-ALL)” (ACS Med Chem Lett, 2014)
Active and inactive are the calls of the source. The calls are words filed in the database; no cut-off is given here.

Experiments:
[1] = target: Gamma-secretase (Homo sapiens) (UniProt Q96BI3+Q9NZ42+Q8WW43+P49768+Q92542+P49810); experiment: Inhibition of gamma secretase in human CUTLL1 cells assessed as effect on NOTCH cleavage level at 25 uM after 24 hrs by Western blotting; type: cell-based
Procedure, shortened: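 Western blot of intracellular NOTCH (ICN) in CUTLL1 cells after 24 h exposure to compound alone or with 1 μM dexamethasone. The γ-secretase inhibitor Compound E (100 nM) plus dexamethasone was the reference treatment.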

[2] = test system: CUTLL1; experiment: Increase in GR expression in human CUTLL1 cells at 50 uM after 6 hrs by RT-qPCR method; type: functional, cell-based
Procedure, shortened: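 CUTLL1 cells exposed to compound (25 or 50 μM) alone, with 1 μM dexamethasone, or with dexamethasone plus 1 μM RU486, for 6 or 24 h. GR measured as protein by Western blot and as transcript by RT-qPCR.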

[3] = test system: CUTLL1; experiment: Effect on ZFP36L2 gene expression in human CUTLL1 cells in presence of 1 uM dexamethasone at 30 uM after 24 hrs by microarray method; type: functional, cell-based
Procedure, shortened: (§1)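 Human CUTLL1 T-ALL cells exposed for 24 h to vehicle (DMSO), dexamethasone alone (1 μM), test compound alone (30 μM), or dexamethasone 1 μM plus compound 30 μM, each in triplicate. Expression profiled by microarray. Glucocorticoid-regulated gene sets from ALL patients on glucocorticoid therapy scored by GSEA. Leading-edge genes compared between the combination and dexamethasone alone.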

[4] = test system: CUTLL1; experiment: Effect on SMAP2 gene expression in human CUTLL1 cells in presence of 1 uM dexamethasone at 30 uM after 24 hrs by microarray method; type: functional, cell-based; procedure, shortened: as §1
[5] = test system: CUTLL1; experiment: Effect on TWISTNB gene expression in human CUTLL1 cells in presence of 1 uM dexamethasone at 30 uM after 24 hrs by microarray method; type: functional, cell-based; procedure, shortened: as §1
[6] = test system: CUTLL1; experiment: Effect on SMC2 gene expression in human CUTLL1 cells in presence of 1 uM dexamethasone at 30 uM after 24 hrs by microarray method; type: functional, cell-based; procedure, shortened: as §1
[7] = test system: CUTLL1; experiment: Effect on MCM10 gene expression in human CUTLL1 cells in presence of 1 uM dexamethasone at 30 uM after 24 hrs by microarray method; type: functional, cell-based
Procedure, shortened: (§2)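 CUTLL1 T-ALL cells exposed 24 h to vehicle (DMSO), dexamethasone alone (1 μM), test agent alone (30 μM), or dexamethasone (1 μM) plus test agent (30 μM), in triplicate. Expression profiled by microarray. Leading-edge genes from GSEA were compared between the dexamethasone-plus-agent and dexamethasone-alone groups, using glucocorticoid-regulated gene sets from ALL patients on glucocorticoid therapy.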

[8] = test system: CUTLL1; experiment: Effect on TIPIN gene expression in human CUTLL1 cells in presence of 1 uM dexamethasone at 30 uM after 24 hrs by microarray method; type: functional, cell-based; procedure, shortened: as §1
[9] = test system: CUTLL1; experiment: Effect on RUVBL1 gene expression in human CUTLL1 cells in presence of 1 uM dexamethasone at 30 uM after 24 hrs by microarray method; type: functional, cell-based; procedure, shortened: as §1
[10] = test system: CUTLL1; experiment: Effect on SKP2 gene expression in human CUTLL1 cells in presence of 1 uM dexamethasone at 30 uM after 24 hrs by microarray method; type: functional, cell-based; procedure, shortened: as §1
[11] = test system: CUTLL1; experiment: Effect on CDC25A gene expression in human CUTLL1 cells in presence of 1 uM dexamethasone at 30 uM after 24 hrs by microarray method; type: functional, cell-based; procedure, shortened: as §2
[12] = test system: CUTLL1; experiment: Effect on FEN1 gene expression in human CUTLL1 cells in presence of 1 uM dexamethasone at 30 uM after 24 hrs by microarray method; type: functional, cell-based; procedure, shortened: as §2
[13] = test system: CUTLL1; experiment: Effect on NXT1 gene expression in human CUTLL1 cells in presence of 1 uM dexamethasone at 30 uM after 24 hrs by microarray method; type: functional, cell-based; procedure, shortened: as §2
[14] = test system: CUTLL1; experiment: Effect on E2F7 gene expression in human CUTLL1 cells in presence of 1 uM dexamethasone at 30 uM after 24 hrs by microarray method; type: functional, cell-based; procedure, shortened: as §2
[15] = test system: CUTLL1; experiment: Effect on MCM4 gene expression in human CUTLL1 cells in presence of 1 uM dexamethasone at 30 uM after 24 hrs by microarray method; type: functional, cell-based; procedure, shortened: as §2
[16] = test system: CUTLL1; experiment: Effect on TSC22D3 gene expression in human CUTLL1 cells in absence of 1 uM dexamethasone at 30 uM after 24 hrs by microarray method; type: functional, cell-based; procedure, shortened: as §1
[17] = test system: CUTLL1; experiment: Effect on LILRB3 gene expression in human CUTLL1 cells in absence of 1 uM dexamethasone at 30 uM after 24 hrs by microarray method; type: functional, cell-based; procedure, shortened: as §2
[18] = test system: CUTLL1; experiment: Effect on SMAP2 gene expression in human CUTLL1 cells in absence of 1 uM dexamethasone at 30 uM after 24 hrs by microarray method; type: functional, cell-based; procedure, shortened: as §1
[19] = test system: CUTLL1; experiment: Effect on GGNBP2 gene expression in human CUTLL1 cells in absence of 1 uM dexamethasone at 30 uM after 24 hrs by microarray method; type: functional, cell-based; procedure, shortened: as §2
[20] = test system: CUTLL1; experiment: Effect on DDIT4 gene expression in human CUTLL1 cells in absence of 1 uM dexamethasone at 30 uM after 24 hrs by microarray method; type: functional, cell-based; procedure, shortened: as §2
[21] = test system: CUTLL1; experiment: Effect on RPS14 gene expression in human CUTLL1 cells in absence of 1 uM dexamethasone at 30 uM after 24 hrs by microarray method; type: functional, cell-based; procedure, shortened: as §1
[22] = test system: CUTLL1; experiment: Effect on DSCC1 gene expression in human CUTLL1 cells in absence of 1 uM dexamethasone at 30 uM after 24 hrs by microarray method; type: functional, cell-based; procedure, shortened: as §2
[23] = test system: CUTLL1; experiment: Effect on HELLS gene expression in human CUTLL1 cells in absence of 1 uM dexamethasone at 30 uM after 24 hrs by microarray method; type: functional, cell-based; procedure, shortened: as §2
[24] = test system: CUTLL1; experiment: Effect on SKP2 gene expression in human CUTLL1 cells in absence of 1 uM dexamethasone at 30 uM after 24 hrs by microarray method; type: functional, cell-based; procedure, shortened: as §1
[25] = test system: CUTLL1; experiment: Effect on NHP2 gene expression in human CUTLL1 cells in absence of 1 uM dexamethasone at 30 uM after 24 hrs by microarray method; type: functional, cell-based; procedure, shortened: as §2
[26] = test system: CUTLL1; experiment: Effect on NXT1 gene expression in human CUTLL1 cells in absence of 1 uM dexamethasone at 30 uM after 24 hrs by microarray method; type: functional, cell-based; procedure, shortened: as §2
[27] = test system: CUTLL1; experiment: Effect on RRM1 gene expression in human CUTLL1 cells in absence of 1 uM dexamethasone at 30 uM after 24 hrs by microarray method; type: functional, cell-based; procedure, shortened: as §1
[28] = test system: CUTLL1; experiment: Effect on GINS2 gene expression in human CUTLL1 cells in absence of 1 uM dexamethasone at 30 uM after 24 hrs by microarray method; type: functional, cell-based; procedure, shortened: as §2
[29] = test system: CUTLL1; experiment: Effect on ATAD2 gene expression in human CUTLL1 cells in absence of 1 uM dexamethasone at 30 uM after 24 hrs by microarray method; type: functional, cell-based; procedure, shortened: as §2
[30] = test system: CUTLL1; experiment: Effect on NME1 gene expression in human CUTLL1 cells in absence of 1 uM dexamethasone at 30 uM after 24 hrs by microarray method; type: functional, cell-based; procedure, shortened: as §2
[31] = test system: CUTLL1; experiment: Effect on USP1 gene expression in human CUTLL1 cells in absence of 1 uM dexamethasone at 30 uM after 24 hrs by microarray method; type: functional, cell-based; procedure, shortened: as §1
[32] = test system: CUTLL1; experiment: Effect on MCM4 gene expression in human CUTLL1 cells in absence of 1 uM dexamethasone at 30 uM after 24 hrs by microarray method; type: functional, cell-based; procedure, shortened: as §2
[33] = test system: CUTLL1; experiment: Effect on TK1 gene expression in human CUTLL1 cells in absence of 1 uM dexamethasone at 30 uM after 24 hrs by microarray method; type: functional, cell-based; procedure, shortened: as §1

Nc1ncc(-c2ccncc2)c(C2CC2)n1
inhibition [1]: inactive
Activity [2]: inactive
Activity [3]: Active
Activity [4]: Active
Activity [5]: Active
Activity [6]: Active
Activity [7]: Active
Activity [8]: Active
Activity [9]: Active
Activity [10]: Active
Activity [11]: Active
Activity [12]: Active
Activity [13]: Active
Activity [14]: Active
Activity [15]: Active
Activity [16]: inactive
Activity [17]: inactive
Activity [18]: inactive
Activity [19]: inactive
Activity [20]: inactive
Activity [21]: inactive
Activity [22]: inactive
Activity [23]: inactive
Activity [24]: inactive
Activity [25]: inactive
Activity [26]: inactive
Activity [27]: inactive
Activity [28]: inactive
Activity [29]: inactive
Activity [30]: inactive
Activity [31]: inactive
Activity [32]: inactive
Activity [33]: inactive
